# Compound activity as filed in PubChem BioAssay.
# Jurkat NFkB inh = inhibitors of the PMA/ionomycin-induced NF-kB reporter in Jurkat cells; PMA/ionomycin-induced NF-kB luciferase reporter, luminescence; inhibition, % at 4 µM; hit rate 0.53% among 330,000; in the data active = inhibition above about 50%
# Mdm2-MdmX inh = inhibitors of human Mdm2/MdmX interaction. hit rate 3% among 330,000. inhibition, % at 8 µM. O15151+Q00987. AID 485346. SaOS-2 split-luciferase Mdm2/MdmX complementation, luminescence;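 active = inhibition of at least 50% at 8 µM in the primary screen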
# 697 NFkB inh = inhibitors of the PMA/ionomycin-induced NF-kB reporter in 697 B cells; 697 B-cell NF-kB luciferase reporter, 16 h; hit rate 0.33% among 330,000; inhibition, % at 4 µM; in the data active = inhibition above about 35%
# VIM-2 inh = blocks Pseudomonas aeruginosa VIM-2 metallo-beta-lactamase | purified VIM-2, nitrocefin hydrolysis, epi-absorbance fluorescence | inhibition, % at 5.6 µM | hit rate 0.89% among 290,000;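 active = inhibition above the mean of all tested compounds plus 3 SD, cutoff set per screening run, cut at about 7.5% in these data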;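 also: red hydrolysis product quenches plate fluorescence so inhibitors raise well fluorescence; 0% = enzyme with DMSO and 100% = DMSO without enzyme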
# aSyn 5UTR inh = MLPCN primary screen, SNCA 5' untranslated region | alpha-synuclein 5'UTR reporter, inhibitor activity | inhibition, % (tested at 7.5 µM) | hit rate 0.82% among 300,000 | AID 1813; in the data active = inhibition above about 60%;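 also: H4 neuroglioblastoma cells stably carrying SNCA 5'UTR luciferase fusion; 0% = DMSO wells and 100% = positive control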
# IMP-1 inh = blocks Pseudomonas aeruginosa IMP-1 metallo-beta-lactamase. inhibition, % at 5.6 µM. AID 1556. hit rate 0.45% among 290,000. purified IMP-1, nitrocefin hydrolysis, epi-absorbance fluorescence;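 active = inhibition above the mean plus 3 SD of all compounds in the same screening run, cut at about 4.5% in these data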;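 also: 0% = IMP-1 with DMSO and 100% = DMSO wells lacking enzyme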
#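 System: purified IMP-1 / Input: IMP-1 dispensed at 0.2 nM / Medium: 50 mM HEPES pH 7.1, 50 µM ZnSO4, 0.05% Brij 35 / Timing: 15 min enzyme–compound preincubation, then 25 min nitrocefin reaction, 25 °C / Technique: plate fluorescence quenching by hydrolysis product, ex 480/em 530 nm / Repeats: singlicate testing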
# An asterisk follows results filed as active; . = not tested or not shown. Sampled rows, rich in hits. Any-hit rate of the full collection: about 4.7%.
SMILES,Jurkat NFkB inh,Mdm2-MdmX inh,697 NFkB inh,VIM-2 inh,aSyn 5UTR inh,IMP-1 inh
CC(=O)c1ccc(NC(=O)c2cccc(N3C(=O)c4ccccc4C3=O)c2)cc1,19,20,-2,0,-4,7.7*
Cc1onc(-c2ccccc2)c1C(=O)Nc1nnc(C(C)(C)C)s1,5,4,0,-1,-3,-1
COc1cc(-c2cc(=O)c3ccccc3o2)ccc1O,-26,-24,-33,9.5*,-48,-2
CC(=O)Nc1nc(NC(=O)/C=C/c2ccccc2)n(-c2ccccc2)n1,-6,29,-5,-4,79*,-5
COc1cccc2c1-c1c(O)cccc1C2=O,-11,13,3,11*,4,-1
O=C(O)C1C2C=CC(C2)C1C(=O)NCc1ccc(Cl)cc1Cl (stereo unspecified),4,11,-8,-1,11,7.6*
COc1ccccc1N1CCN(C(=O)CNC(=O)c2ccc(Cl)cc2Cl)CC1,-20,-11,-46,-2,-6,-3
CCN(CC)CCN(Cc1cc2cc(C)cc(C)c2[nH]c1=O)C(=S)NCc1ccco1,-5,-12,4,-1,-5,-1
O=C(O)c1ccc2cccnc2c1O,-3,4,13,10*,12,0
O=[N+]([O-])c1ccc(N2N=C(c3ccco3)CC2c2ccccc2)cc1 (stereo unspecified),2,13,7,-1,8,0
FC(F)(F)c1cc(Cl)c2nnc(-c3ccccn3)n2c1,3,-9,4,8.1*,10,-4
COC(=O)CCC(=O)Nc1ccc(S(=O)(=O)Nc2nc(C)cc(C)n2)cc1,10,1,8,0,-3,4.8*
O=c1[nH]cc(S(=O)(=O)N2CCCc3ccccc32)c(=O)[nH]1,-8,7,1,.,2,.
CCN1CCN(c2ccc(NC(=O)c3ccc4c(c3)[nH]c(=O)n4Cc3ccc(F)cc3)cc2)CC1,-3,38,3,9.2*,-68,-2
O=C(c1ccc(Br)o1)N1CCN(Cc2ccccc2Cl)CC1,-2,17,-14,-1,6,-3
OCCNCCNCc1ccc(-c2ccccc2)cc1,4,12,16,9.3*,-22,-2
COc1cccc(C(=O)Nc2nnc(CCS(=O)(=O)c3ccc(C)cc3)s2)c1,2,24,4,7.9*,-22,0
Cc1c(OCc2nn[nH]n2)ccc2c3c(c(=O)oc12)CCCC3,15,16,11,7.8*,6,-4
CNc1nc(N/N=C/c2cc3c(cc2[N+](=O)[O-])OCO3)nc(Nc2ccccc2)n1,-14,38,-19,-6,74*,-3
Cc1ccc(C(=O)Nc2cccc(C(F)(F)F)c2)cc1Nc1ncnc2nc[nH]c12,7,39,29,.,78*,.
CCCN1CCN(CCCNC(=O)c2cc3c(=O)oc4ccc(C)cc4c3s2)CC1,5,33,14,12*,4,-3
O=C(CC1SC(N2CCCC2)=NC1=O)Nc1ccc(C(=O)N2CCN(c3cccc(Cl)c3)CC2)cc1 (stereo unspecified),10,12,-23,.,11,.
Cc1ccc(C)c2c(N)c3c(nc12)CCCCC3 (tested in a mixture with another compound),14,24,-18,3,-24,0
O=C(Nc1ccc(N2CCCC2)cc1)c1ccccc1F,-60,-105,-99,-4,-80,-1
Cc1cc2nc(-c3ccc[nH]c3=O)[nH]c2cc1C,27,-4,-45,-5,77*,-4
SMILES,Jurkat NFkB inh,Mdm2-MdmX inh,697 NFkB inh,VIM-2 inh,aSyn 5UTR inh,IMP-1 inh
O=C(OCc1nnc(-c2ccc(Cl)cc2)o1)c1ccc(=O)n(Cc2ccccc2)n1,1,-2,15,-6,3,4.8*
CCSc1ncc(Cl)c(C(=O)Nc2ccc(S(N)(=O)=O)cc2)n1,-20,-3,-2,8.6*,5,0
Cc1cc(NCCN2CCOCC2)c2ccc3ccccc3c2n1,-63,-12,0,8.8*,-132,-3
COC(=O)c1[nH]c2ccccc2c1NC(=O)CN1CCN(c2cccc(OC)c2)C(C)C1 (stereo unspecified),19,25,-52,-2,0,5.8*
O=C(Nc1ccc(S(=O)(=O)N2CCCC2)cc1)c1cc(F)c(F)cc1Cl,-1,4,-3,-2,-15,-4
CC(=O)c1ccc(NC(=O)CCNS(=O)(=O)c2ccccc2F)cc1,-4,-18,5,-2,-26,-3
COc1ccc(-c2cc(C(=O)N3CCOCC3)no2)cc1,-109,10,-82,-1,73*,-6
CC(c1nc2ccccc2c(=O)[nH]1)N1CCCN(S(=O)(=O)c2ccc(F)cc2)CC1 (stereo unspecified),2,0,6,.,.,.
CSCCC(NC(=O)c1cccc(C)c1)C(=O)Nc1sccc1C(N)=O (stereo unspecified),-8,-15,-12,-1,12,2
CC(C)c1ccc(NC(=O)[C@H](NC(=O)[C@@H]2Cc3ccccc3CN2)c2ccccc2)cc1,-6,21,-1,-4,-28,-4
Cc1ccc(-c2nc3c(Cl)cc(Cl)cc3c(=O)n2O)cc1,-7,33,-4,-2,-10,0
O=C(NCc1ccco1)C1CC(c2cccc([N+](=O)[O-])c2)=NO1 (stereo unspecified),15,20,10,-2,20,-2
Cc1ccc(-c2c(C(=O)Nc3ccccc3C)c(C)[nH]c(=S)c2C#N)o1,-6,-25,5,-4,7,5.7*
Cc1ccc(C)c(NC(=O)CN(C)C(=O)CC2OC(=O)c3ccccc32)c1 (stereo unspecified),-9,-10,-24,.,.,.
Cc1cccn2c(=O)c(C(=O)NCCCN3CCCCC3C)c(O)nc12 (stereo unspecified),22,21,14,9.5*,11,-2
CCN(Cc1nc(-c2ccc(OC)cc2)no1)C(=O)c1ccoc1C,-11,-17,10,-1,15,-4
CN(C)C(=O)CCc1ccc2c3c([nH]c2c1)[C@]1(CCC2CCCC2)[C@@H](C(=O)N2CCOCC2)C[C@H](CC(=O)NCCc2ccccn2)C(=O)N1CC3,.,32,23,.,.,.
O=C(CCSc1ccccc1)Nc1ccc(S(=O)(=O)N2CCOCC2)cc1,4,21,8,0,7,47*
Oc1ccc(Br)cc1-c1n[nH]c(=S)n1Cc1ccccc1,-1,14,15,-3,14,-3
COc1cccc(/C=C2\SC(=S)N(CCC(=O)Nc3ccc(O)cc3)C2=O)c1,-5,21,-5,-1,-41,-2
CCCc1cc(=O)oc2c(CNc3ccc(OCC)cc3)c(O)ccc12,-2,33,-2,-3,-19,5.8*
Fc1ccc(Cn2nnnc2CN2CCc3ccccc3C2)cc1,-6,30,2,-2,3,-1
